{
  "source": "ChEMBL document CHEMBL1149171",
  "about": "“Development of orally bioavailable bicyclic pyrazolones as inhibitors of tumor necrosis factor-alpha production” (J Med Chem, 2004)",
  "key": {"[1]": {"assay": "Solubility was determined", "format": "ADME, Rattus norvegicus", "how_it_was_run": "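Shake-flask method in 50 mM phosphate buffer, pH 7.4, ionic strength 0.15 M, with 24 h equilibration. Supernatant was centrifuged and filtered, diluted with acetonitrile, and quantified by UV-vis against calibration standards in 1:1 acetonitrile/buffer.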"}, "[2]": {"assay": "Oral bioavailability in rat", "format": "ADME, organism-based", "details": "in vivo"}, "[3]": {"assay": "Metabolism was measured as percent loss at 4 hr in rat hepatocytes", "format": "ADME, Hepatocyte", "details": "read-out: Metabolism", "how_it_was_run": "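Plated Sprague-Dawley rat hepatocytes on matrigel at 37 °C, 0.25 µM compound, in triplicate. Samples taken at 0, 2 and 4 h and pooled across compounds after incubation, with internal standard added. Analysis by reverse-phase HPLC/MS/MS. Analyte/internal-standard area ratio at 4 h divided by the 0 h ratio gives percent loss.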"}, "[4]": {"target": "Cyclin-dependent kinase 1/cyclin B (Homo sapiens) (UniProt P06493+P14635+Q8WWL7+O95067)", "assay": "Inhibition of Cyclin-dependent kinase 1-cyclin B at 1 uM", "format": "protein-complex assay", "design": "scale not given: the % may be the effect or the level left", "how_it_was_run": "(§1)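 Kinase selectivity panel. Each kinase tested with compound at 1 µM and ATP at its K_m, in triplicate. Activity is given as a percentage of control incubations; SD typically 10%.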"}, "[5]": {"target": "Mitogen-activated protein kinase 1 (Homo sapiens) (UniProt P28482)", "sequence (P28482 whole entry)": "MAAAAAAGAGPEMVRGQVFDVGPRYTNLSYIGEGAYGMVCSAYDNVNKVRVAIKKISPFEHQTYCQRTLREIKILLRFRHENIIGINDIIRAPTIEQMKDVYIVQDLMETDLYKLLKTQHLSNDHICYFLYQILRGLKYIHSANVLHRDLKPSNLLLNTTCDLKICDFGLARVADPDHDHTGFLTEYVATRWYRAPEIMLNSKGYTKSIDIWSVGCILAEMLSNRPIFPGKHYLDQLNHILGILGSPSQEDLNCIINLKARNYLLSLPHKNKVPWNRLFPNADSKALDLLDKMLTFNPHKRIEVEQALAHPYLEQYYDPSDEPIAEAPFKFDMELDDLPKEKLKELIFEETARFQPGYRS", "assay": "Inhibition of ERK2/MAPK2 kinase at 1 uM", "design": "scale not given: the % may be the effect or the level left", "how_it_was_run": "as §1"}, "[6]": {"target": "Glycogen synthase kinase-3 beta (Homo sapiens) (UniProt P49841)", "sequence (P49841 whole entry, looked up)": "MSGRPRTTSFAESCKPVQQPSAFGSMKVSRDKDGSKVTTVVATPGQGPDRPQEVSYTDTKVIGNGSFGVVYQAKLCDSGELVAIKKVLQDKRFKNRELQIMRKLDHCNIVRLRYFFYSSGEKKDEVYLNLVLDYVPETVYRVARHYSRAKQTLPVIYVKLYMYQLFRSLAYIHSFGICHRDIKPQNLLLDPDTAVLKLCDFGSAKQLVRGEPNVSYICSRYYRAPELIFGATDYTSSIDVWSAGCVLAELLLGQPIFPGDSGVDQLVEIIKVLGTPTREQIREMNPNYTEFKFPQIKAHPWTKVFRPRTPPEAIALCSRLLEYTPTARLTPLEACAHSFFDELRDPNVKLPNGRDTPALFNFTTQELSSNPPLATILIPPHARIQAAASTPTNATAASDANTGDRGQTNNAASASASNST", "assay": "Inhibition of Glycogen synthase kinase-3 beta at 1 uM", "design": "scale not given: the % may be the effect or the level left", "how_it_was_run": "as §1"}, "[7]": {"assay": "Inhibition of MAPK1/IKKB kinase at 1 uM", "design": "scale not given: the % may be the effect or the level left", "how_it_was_run": "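Kinase panel, tested at 1 µM compound with ATP at its K_m, in triplicate. Activity is expressed as a percentage of that in control incubations.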"}, "[8]": {"target": "MAP kinase-activated protein kinase 2 (Homo sapiens) (UniProt P49137)", "sequence (P49137 whole entry, looked up)": "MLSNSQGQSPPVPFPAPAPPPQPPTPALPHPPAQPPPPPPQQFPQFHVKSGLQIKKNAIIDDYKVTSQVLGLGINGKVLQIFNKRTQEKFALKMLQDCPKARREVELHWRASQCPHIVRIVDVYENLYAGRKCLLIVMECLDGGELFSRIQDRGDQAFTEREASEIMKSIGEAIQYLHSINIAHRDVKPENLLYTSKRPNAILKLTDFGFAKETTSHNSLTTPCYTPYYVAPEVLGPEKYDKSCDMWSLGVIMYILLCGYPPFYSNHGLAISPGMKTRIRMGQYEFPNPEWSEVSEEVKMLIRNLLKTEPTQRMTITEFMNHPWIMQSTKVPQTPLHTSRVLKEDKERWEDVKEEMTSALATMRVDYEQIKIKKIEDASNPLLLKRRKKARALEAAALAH", "assay": "Inhibition of MAPKAP-K2 kinase at 1 uM", "design": "scale not given: the % may be the effect or the level left", "how_it_was_run": "as §1"}, "[9]": {"target": "T1, Dual specificity mitogen-activated protein kinase kinase 4 (Homo sapiens) (UniProt P45985)", "T1 sequence (whole entry)": "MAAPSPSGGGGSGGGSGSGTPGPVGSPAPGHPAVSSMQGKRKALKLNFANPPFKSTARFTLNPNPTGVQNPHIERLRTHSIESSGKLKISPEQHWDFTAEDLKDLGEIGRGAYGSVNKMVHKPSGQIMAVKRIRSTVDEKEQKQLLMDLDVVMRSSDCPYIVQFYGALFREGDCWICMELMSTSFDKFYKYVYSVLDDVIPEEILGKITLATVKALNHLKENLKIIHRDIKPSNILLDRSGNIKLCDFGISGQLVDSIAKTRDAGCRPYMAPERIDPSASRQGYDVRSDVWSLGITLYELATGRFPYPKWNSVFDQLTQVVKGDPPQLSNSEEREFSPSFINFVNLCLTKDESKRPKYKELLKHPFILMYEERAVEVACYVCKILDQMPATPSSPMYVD", "assay": "Inhibition of MKK4/SKK1 kinase at 1 uM", "design": "scale not given: the % may be the effect or the level left", "how_it_was_run": "as §1"}, "[10]": {"target": "Mitogen-activated protein kinase 3 (Homo sapiens) (UniProt P27361)", "sequence (P27361 whole entry)": "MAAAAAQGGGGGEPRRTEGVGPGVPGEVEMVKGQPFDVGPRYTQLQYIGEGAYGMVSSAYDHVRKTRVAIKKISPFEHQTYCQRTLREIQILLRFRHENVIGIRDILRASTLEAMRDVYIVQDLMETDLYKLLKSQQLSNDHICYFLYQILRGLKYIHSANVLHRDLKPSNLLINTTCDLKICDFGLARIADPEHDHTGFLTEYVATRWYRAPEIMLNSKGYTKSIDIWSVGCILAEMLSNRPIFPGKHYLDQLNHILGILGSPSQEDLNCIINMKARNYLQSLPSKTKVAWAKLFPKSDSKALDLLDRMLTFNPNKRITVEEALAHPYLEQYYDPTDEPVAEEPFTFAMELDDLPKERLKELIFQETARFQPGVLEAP", "assay": "Inhibition of Mitogen-activated protein kinase 3 kinase at 1 uM", "design": "scale not given: the % may be the effect or the level left", "how_it_was_run": "as §1"}, "[11]": {"target": "MAP kinase p38 (Homo sapiens, UniProt O15264+Q15759+Q16539+P53778)", "assay": "Inhibition of human Mitogen-activated protein kinase p38", "format": "protein assay"}, "[12]": {"target": "RAC-alpha serine/threonine-protein kinase (Homo sapiens) (UniProt P31749)", "sequence (P31749 whole entry)": "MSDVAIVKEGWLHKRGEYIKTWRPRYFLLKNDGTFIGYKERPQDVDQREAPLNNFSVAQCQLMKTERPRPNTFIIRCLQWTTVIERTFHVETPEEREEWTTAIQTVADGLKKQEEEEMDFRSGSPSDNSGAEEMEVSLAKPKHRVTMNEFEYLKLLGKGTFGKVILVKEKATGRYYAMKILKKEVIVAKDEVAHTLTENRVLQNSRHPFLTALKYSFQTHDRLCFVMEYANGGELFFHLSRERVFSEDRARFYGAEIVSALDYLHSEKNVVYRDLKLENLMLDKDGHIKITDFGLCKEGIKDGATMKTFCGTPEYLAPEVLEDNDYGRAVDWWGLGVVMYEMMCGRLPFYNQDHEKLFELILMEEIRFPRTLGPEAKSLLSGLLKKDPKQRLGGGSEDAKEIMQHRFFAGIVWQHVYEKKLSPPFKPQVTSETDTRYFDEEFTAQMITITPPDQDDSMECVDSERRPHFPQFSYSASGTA", "assay": "Inhibition of Protein kinase B alpha (Akt) at 1 uM", "design": "scale not given: the % may be the effect or the level left", "how_it_was_run": "as §1"}, "[13]": {"target": "RAF proto-oncogene serine/threonine-protein kinase (Homo sapiens) (UniProt P04049)", "sequence (P04049 whole entry)": "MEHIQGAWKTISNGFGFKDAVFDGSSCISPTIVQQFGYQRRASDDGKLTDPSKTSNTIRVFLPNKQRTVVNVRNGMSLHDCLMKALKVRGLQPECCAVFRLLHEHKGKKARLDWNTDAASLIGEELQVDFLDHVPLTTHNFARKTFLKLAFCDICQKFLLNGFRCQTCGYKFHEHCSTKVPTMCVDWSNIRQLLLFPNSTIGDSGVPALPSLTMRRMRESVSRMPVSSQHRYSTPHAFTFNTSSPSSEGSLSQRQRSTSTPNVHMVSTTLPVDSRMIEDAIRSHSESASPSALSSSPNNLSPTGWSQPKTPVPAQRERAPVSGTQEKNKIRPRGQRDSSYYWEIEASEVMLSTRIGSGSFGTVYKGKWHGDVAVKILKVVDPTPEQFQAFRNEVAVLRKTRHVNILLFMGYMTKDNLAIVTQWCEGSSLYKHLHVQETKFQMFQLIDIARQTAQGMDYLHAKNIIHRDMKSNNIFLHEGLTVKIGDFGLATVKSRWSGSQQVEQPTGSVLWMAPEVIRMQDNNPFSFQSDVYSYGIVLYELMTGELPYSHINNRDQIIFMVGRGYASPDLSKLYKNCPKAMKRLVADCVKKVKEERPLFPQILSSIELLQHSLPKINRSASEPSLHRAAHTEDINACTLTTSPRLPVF", "assay": "Inhibition of RAF proto-oncogene serine/threonine-protein kinase at 1 uM", "design": "scale not given: the % may be the effect or the level left", "how_it_was_run": "as §1"}, "[14]": {"target": "Mitogen-activated protein kinase 9 (Homo sapiens) (UniProt P45984)", "sequence (P45984 whole entry, looked up)": "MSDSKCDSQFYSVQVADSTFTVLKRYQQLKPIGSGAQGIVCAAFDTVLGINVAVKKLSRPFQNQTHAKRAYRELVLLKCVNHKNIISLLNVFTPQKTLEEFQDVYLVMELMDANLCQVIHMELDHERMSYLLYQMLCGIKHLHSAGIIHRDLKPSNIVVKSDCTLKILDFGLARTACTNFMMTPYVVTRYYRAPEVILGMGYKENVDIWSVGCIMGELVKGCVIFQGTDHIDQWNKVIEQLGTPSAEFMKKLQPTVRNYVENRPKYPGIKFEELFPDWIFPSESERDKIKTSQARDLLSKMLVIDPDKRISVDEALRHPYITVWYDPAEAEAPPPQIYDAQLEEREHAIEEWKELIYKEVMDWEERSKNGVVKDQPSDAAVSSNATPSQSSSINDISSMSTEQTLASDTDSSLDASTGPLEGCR", "assay": "Inhibition of c-Jun N-terminal kinase 2-alpha 2 at 1 uM", "design": "scale not given: the % may be the effect or the level left", "how_it_was_run": "as §1"}, "[15]": {"target": "Mitogen-activated protein kinase 10 (Homo sapiens) (UniProt P53779)", "sequence (P53779 whole entry)": "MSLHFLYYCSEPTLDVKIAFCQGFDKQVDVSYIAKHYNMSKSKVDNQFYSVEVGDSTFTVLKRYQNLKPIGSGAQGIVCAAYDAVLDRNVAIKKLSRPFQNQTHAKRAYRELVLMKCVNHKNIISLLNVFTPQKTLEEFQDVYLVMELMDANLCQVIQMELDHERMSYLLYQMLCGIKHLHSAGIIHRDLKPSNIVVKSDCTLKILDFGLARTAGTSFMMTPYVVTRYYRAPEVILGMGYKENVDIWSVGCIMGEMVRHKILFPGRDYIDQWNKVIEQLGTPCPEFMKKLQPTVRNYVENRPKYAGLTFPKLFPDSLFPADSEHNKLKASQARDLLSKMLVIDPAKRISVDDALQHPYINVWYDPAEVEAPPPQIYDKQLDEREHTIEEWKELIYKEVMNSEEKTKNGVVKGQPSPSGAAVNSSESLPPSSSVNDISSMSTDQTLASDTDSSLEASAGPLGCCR", "assay": "Inhibition of c-Jun N-terminal kinase 3 at 1 uM", "design": "scale not given: the % may be the effect or the level left", "how_it_was_run": "as §1"}, "[16]": {"target": "Mitogen-activated protein kinase 8 (Homo sapiens) (UniProt P45983)", "sequence (P45983 whole entry)": "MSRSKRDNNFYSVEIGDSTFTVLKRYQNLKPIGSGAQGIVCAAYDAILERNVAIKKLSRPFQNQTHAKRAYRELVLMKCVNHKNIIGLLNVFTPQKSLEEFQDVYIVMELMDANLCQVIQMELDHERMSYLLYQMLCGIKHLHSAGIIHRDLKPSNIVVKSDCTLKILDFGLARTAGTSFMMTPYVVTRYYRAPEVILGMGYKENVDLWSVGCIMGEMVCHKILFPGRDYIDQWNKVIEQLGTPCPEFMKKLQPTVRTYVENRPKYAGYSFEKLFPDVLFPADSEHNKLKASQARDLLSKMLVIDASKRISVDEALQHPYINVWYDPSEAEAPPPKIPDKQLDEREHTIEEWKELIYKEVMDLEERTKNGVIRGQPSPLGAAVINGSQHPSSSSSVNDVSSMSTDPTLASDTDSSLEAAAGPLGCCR", "assay": "Inhibition of c-Jun N-terminal kinase 1-alpha 1 at 1 uM", "design": "scale not given: the % may be the effect or the level left", "how_it_was_run": "as §1"}, "[17]": {"target": "Tyrosine-protein kinase Lck (Homo sapiens) (UniProt P06239)", "sequence (P06239 2-509 limits assumed)": "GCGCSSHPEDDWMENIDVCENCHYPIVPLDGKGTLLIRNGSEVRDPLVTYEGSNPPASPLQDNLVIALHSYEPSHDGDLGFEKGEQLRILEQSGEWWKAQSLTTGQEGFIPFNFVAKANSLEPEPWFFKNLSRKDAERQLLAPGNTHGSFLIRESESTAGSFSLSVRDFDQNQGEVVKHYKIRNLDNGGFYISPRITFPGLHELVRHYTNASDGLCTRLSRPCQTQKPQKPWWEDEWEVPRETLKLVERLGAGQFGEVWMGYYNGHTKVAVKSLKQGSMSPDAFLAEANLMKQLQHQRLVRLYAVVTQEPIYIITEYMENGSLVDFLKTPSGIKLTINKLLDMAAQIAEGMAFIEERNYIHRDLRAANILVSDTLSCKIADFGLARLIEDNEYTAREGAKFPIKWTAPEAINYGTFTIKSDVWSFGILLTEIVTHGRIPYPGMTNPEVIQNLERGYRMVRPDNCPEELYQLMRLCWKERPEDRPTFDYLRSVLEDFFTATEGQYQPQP", "assay": "Inhibition of p56 Lck tyrosine kinase at 1 uM", "design": "scale not given: the % may be the effect or the level left", "how_it_was_run": "as §1"}, "[18]": {"target": "Cyclin-dependent kinase 2/cyclin A (Homo sapiens) (UniProt P24941+P20248+P78396)", "assay": "Inhibition of Cyclin-dependent kinase 2-cyclin A at 1 uM", "format": "protein-complex assay", "design": "scale not given: the % may be the effect or the level left", "how_it_was_run": "as §1"}, "[19]": {"target": "Dual specificity mitogen-activated protein kinase kinase 1 (MEK1, MAP2K1) (Homo sapiens) (UniProt Q02750)", "sequence (Q02750 whole entry, looked up)": "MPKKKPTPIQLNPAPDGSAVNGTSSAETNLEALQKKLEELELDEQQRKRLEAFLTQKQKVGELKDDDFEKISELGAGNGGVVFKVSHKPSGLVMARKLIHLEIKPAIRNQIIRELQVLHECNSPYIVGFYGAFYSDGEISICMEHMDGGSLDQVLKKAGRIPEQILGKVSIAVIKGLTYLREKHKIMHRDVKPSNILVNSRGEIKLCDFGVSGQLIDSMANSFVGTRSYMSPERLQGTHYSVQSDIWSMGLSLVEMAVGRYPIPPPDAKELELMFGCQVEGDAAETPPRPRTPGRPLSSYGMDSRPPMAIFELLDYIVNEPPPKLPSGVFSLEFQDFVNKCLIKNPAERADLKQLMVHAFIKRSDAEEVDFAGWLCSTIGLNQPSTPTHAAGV", "assay": "Inhibition of Dual specificity mitogen activated protein kinase kinase 1 at 1 uM", "design": "scale not given: the % may be the effect or the level left"}, "[20]": {"target": "Mitogen-activated protein kinase 3 (Homo sapiens) (UniProt P27361)", "assay": "Inhibition of Mitogen-activated protein kinase 3 at 1 uM", "design": "scale not given: the % may be the effect or the level left", "how_it_was_run": "as §1"}},
  "data": [
    {"smiles": "C[C@H](Nc1nccc(-c2c(-c3ccc(F)cc3)c(=O)n3n2CCC3)n1)C(C)(C)O", "values": [
      {"measurement": "solubility", "setting": "[1]", "value": 1850, "unit": "µg/mL"},
      {"measurement": "bioavailability", "setting": "[2]", "value": 25, "unit": "%"},
      {"measurement": "metabolised at 4 h", "setting": "[3]", "value": 29, "unit": "%"},
      {"measurement": "Activity", "setting": "[4]", "value": 99, "unit": "%"},
      {"measurement": "Activity", "setting": "[5]", "value": 108, "unit": "%"},
      {"measurement": "Activity", "setting": "[6]", "value": 99, "unit": "%"},
      {"measurement": "Activity", "setting": "[7]", "value": 111, "unit": "%"},
      {"measurement": "Activity", "setting": "[8]", "value": 112, "unit": "%"},
      {"measurement": "Activity", "setting": "[9]", "value": 117, "unit": "%"},
      {"measurement": "Activity", "setting": "[10]", "value": 9, "unit": "%"},
      {"measurement": "IC50", "setting": "[11]", "value": 54, "unit": "nM"},
      {"measurement": "Activity", "setting": "[12]", "value": 119, "unit": "%"},
      {"measurement": "Activity", "setting": "[13]", "value": 91, "unit": "%"},
      {"measurement": "Activity", "setting": "[14]", "value": 73, "unit": "%"},
      {"measurement": "Activity", "setting": "[15]", "value": 36, "unit": "%"},
      {"measurement": "Activity", "setting": "[16]", "value": 105, "unit": "%"},
      {"measurement": "Activity", "setting": "[17]", "value": 141, "unit": "%"},
      {"measurement": "Activity", "setting": "[18]", "value": 101, "unit": "%"},
      {"measurement": "Activity", "setting": "[19]", "value": 95, "unit": "%"}
    ]},
    {"smiles": "CC[C@H](C)Nc1nccc(-c2c(-c3ccc(F)cc3)c(=O)n3n2CCC3)n1", "values": [
      {"measurement": "solubility", "setting": "[1]", "value": 460, "unit": "µg/mL"},
      {"measurement": "bioavailability", "setting": "[2]", "value": 10, "unit": "%"},
      {"measurement": "metabolised at 4 h", "setting": "[3]", "value": 60, "unit": "%"}
    ]},
    {"smiles": "COC[C@H](C)Nc1nccc(-c2c(-c3ccc(F)cc3)c(=O)n3n2CCC3)n1", "values": [
      {"measurement": "solubility", "setting": "[1]", "value": 840, "unit": "µg/mL"},
      {"measurement": "bioavailability", "setting": "[2]", "value": 63, "unit": "%"},
      {"measurement": "metabolised at 4 h", "setting": "[3]", "value": "< 5", "unit": "%"},
      {"measurement": "Activity", "setting": "[4]", "value": 96, "unit": "%"},
      {"measurement": "Activity", "setting": "[5]", "value": 98, "unit": "%"},
      {"measurement": "Activity", "setting": "[6]", "value": 72, "unit": "%"},
      {"measurement": "Activity", "setting": "[8]", "value": 113, "unit": "%"},
      {"measurement": "Activity", "setting": "[9]", "value": 90, "unit": "%"},
      {"measurement": "Activity", "setting": "[10]", "value": 96, "unit": "%"},
      {"measurement": "IC50", "setting": "[11]", "value": 27, "unit": "nM"},
      {"measurement": "Activity", "setting": "[12]", "value": 89, "unit": "%"},
      {"measurement": "Activity", "setting": "[13]", "value": 55, "unit": "%"},
      {"measurement": "Activity", "setting": "[14]", "value": 8, "unit": "%"},
      {"measurement": "Activity", "setting": "[15]", "value": 5, "unit": "%"},
      {"measurement": "Activity", "setting": "[16]", "value": 65, "unit": "%"},
      {"measurement": "Activity", "setting": "[18]", "value": 108, "unit": "%"},
      {"measurement": "Activity", "setting": "[19]", "value": 102, "unit": "%"}
    ]},
    {"smiles": "C[C@H](Nc1nccc(-c2c(-c3ccc(F)cc3)c(=O)n3n2CCC3)n1)c1ccccc1", "values": [
      {"measurement": "solubility", "setting": "[1]", "value": 200, "unit": "µg/mL"},
      {"measurement": "bioavailability", "setting": "[2]", "value": 29, "unit": "%"},
      {"measurement": "metabolised at 4 h", "setting": "[3]", "value": 50, "unit": "%"},
      {"measurement": "Activity", "setting": "[4]", "value": 95, "unit": "%"},
      {"measurement": "Activity", "setting": "[5]", "value": 80, "unit": "%"},
      {"measurement": "Activity", "setting": "[6]", "value": 101, "unit": "%"},
      {"measurement": "Activity", "setting": "[8]", "value": 91, "unit": "%"},
      {"measurement": "Activity", "setting": "[9]", "value": 166, "unit": "%"},
      {"measurement": "Activity", "setting": "[20]", "value": 82, "unit": "%"},
      {"measurement": "IC50", "setting": "[11]", "value": 8, "unit": "nM"},
      {"measurement": "Activity", "setting": "[12]", "value": 98, "unit": "%"},
      {"measurement": "Activity", "setting": "[13]", "value": 61, "unit": "%"},
      {"measurement": "Activity", "setting": "[14]", "value": 8, "unit": "%"},
      {"measurement": "Activity", "setting": "[15]", "value": 4, "unit": "%"},
      {"measurement": "Activity", "setting": "[16]", "value": 52, "unit": "%"},
      {"measurement": "Activity", "setting": "[17]", "value": 161, "unit": "%"},
      {"measurement": "Activity", "setting": "[18]", "value": 117, "unit": "%"},
      {"measurement": "Activity", "setting": "[19]", "value": 99, "unit": "%"}
    ]},
    {"smiles": "O=c1c(-c2ccc(F)cc2)c(-c2ccnc(NCc3ccccc3)n2)n2n1CCC2", "values": [
      {"measurement": "solubility", "setting": "[1]", "value": 100, "unit": "µg/mL"},
      {"measurement": "bioavailability", "setting": "[2]", "value": 18, "unit": "%"},
      {"measurement": "metabolised at 4 h", "setting": "[3]", "value": 46, "unit": "%"}
    ]}
  ]
}
